High-throughput results deposited in PubChem by The Scripps Research Institute Molecular Screening Center.
Rows were chosen to be rich in hits. Some 3.3% of all compounds tested hit in one or more screens of this group.
5HT1a antag – antagonists of human 5-HT1a serotonin receptor | P08908 | inhibition, % at 10 µM | CHO 5-HT1a Ga15 NFAT-bla reporter, antagonist mode | 62,000 tested, 0.68% active;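 active means inhibition above the mean of all tested compounds plus 3 SD, cut at about 43% in these data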;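 further: receptor stimulated by 5-CT agonist at 100 nM near EC80; beta-lactamase reporter measured by ratiometric fluorescence of a cleavable substrate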
Target sequence (P08908 whole entry, looked up): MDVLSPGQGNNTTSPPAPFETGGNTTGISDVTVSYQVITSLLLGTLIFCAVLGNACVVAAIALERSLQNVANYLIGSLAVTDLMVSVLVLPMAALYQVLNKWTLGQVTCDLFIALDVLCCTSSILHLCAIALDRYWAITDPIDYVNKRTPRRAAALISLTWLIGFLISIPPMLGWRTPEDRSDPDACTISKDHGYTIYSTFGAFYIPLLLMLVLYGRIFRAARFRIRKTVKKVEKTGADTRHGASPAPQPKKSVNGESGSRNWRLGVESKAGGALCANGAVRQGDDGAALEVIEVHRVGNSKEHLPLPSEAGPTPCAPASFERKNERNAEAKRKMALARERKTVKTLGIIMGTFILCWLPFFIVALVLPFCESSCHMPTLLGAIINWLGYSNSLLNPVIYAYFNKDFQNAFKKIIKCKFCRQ
HTR1E agonist – activates the human 5-HT1E serotonin receptor | 65,000 tested, 0.69% active | activation, % at 6 µM | CHO 5-HT1E Ga15 NFAT-bla reporter, FRET; 0% DMSO wells, 100% control agonist wells;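 active means activation above a set limit, the screen-wide mean activation plus 3 SD, cut at about 8.5% in these data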
HEK293 NFkB inh – lowers PMA/ionomycin-induced NF-kB signal in HEK293 cells; HEK-293 NF-kB luciferase reporter, luminescence; inhibition, % at 3 µM; 62,000 tested, 0.21% active; AID 465;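 active means inhibition above the mean of all tested compounds plus 3 SD, cut at about 40% in these data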
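System – HEK-293 cells with stable firefly luciferase reporter driven by four HIV NF-kB elements · Doses – one dose, 3 µM · Schedule – 1 h compound pre-incubation, 16 h PMA/ionomycin at 37 °C · Technique – luminescence from luciferase substrate reagent · Measure – percent inhibition normalized per plate to DMSO and reference-inhibitor controls · Replicates – tested once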
5HT1a ag – 5-HT1a (human) receptor agonism | 65,000 tested, 0.56% active | activation, % at 10 µM | AID 567 | CHO 5-HT1a Ga15 NFAT-bla reporter, FRET ratio; 0% basal, 100% maximal reference agonist;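 active means activation above the screen-wide mean activation plus 3 SD, cut at about 19% in these data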
HTR1E antagonist – 5-HT1E (human) receptor antagonism | P28566 | CHO 5-HT1E Ga15 NFAT-bla reporter, FRET, antagonist | 65,000 tested, 0.99% active | inhibition, % at 6 µM | AID 571;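 active means inhibition above a set limit, the mean inhibition across every tested compound plus 3 SD, cut at about 29% in these data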;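 further: signal is the 460 over 535 nm emission ratio of beta-lactamase substrate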
Jurkat viability – reduces viability or proliferation of Jurkat cells. Jurkat E6.1 viability, ATP luminescence, 48 h. inhibition, % at 4 µM. 56,000 tested, 1.2% active. AID 463;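 active means inhibition above the mean inhibition of all tested compounds plus 3 SD, cut at about 28% in these data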
A number is an active result.

`CCOC(=O)Nc1nc(C)c(C(=O)N(C)C)s1` gave 5HT1a antag inactive, HTR1E agonist inactive, HEK293 NFkB inh inactive, 5HT1a ag inactive, HTR1E antagonist inactive and Jurkat viability inactive.
For CC1=C/C(=C/N(C)c2ccccc2)C(=O)S1 the results were 5HT1a antag 44.3, HTR1E agonist inactive, HEK293 NFkB inh inactive, 5HT1a ag inactive, HTR1E antagonist inactive and Jurkat viability inactive.
`O=C1CC(c2cccnc2)c2cc3c(cc2N1)OCCO3` (stereo not drawn) gave 5HT1a antag inactive, HTR1E agonist inactive, HEK293 NFkB inh inactive, 5HT1a ag inactive, HTR1E antagonist inactive and Jurkat viability inactive.
CCC(NC(=O)Nc1nnc(C(F)(F)F)s1)(C(F)(F)F)C(F)(F)F was read as HTR1E agonist inactive, 5HT1a ag inactive and HTR1E antagonist 66.
`CC1CCN(CCCNC(=O)CN2CCN(Cc3ccc(Cl)cc3)C2=O)CC1` gave 5HT1a antag inactive, HTR1E agonist inactive, HEK293 NFkB inh inactive, 5HT1a ag inactive, HTR1E antagonist 31 and Jurkat viability inactive.
For CCOC(=O)N1CCC(NC(=O)c2ccc3c(c2)sc2nc(-c4ccccc4)cn23)CC1 the results were 5HT1a antag inactive, HTR1E agonist inactive, HEK293 NFkB inh inactive, 5HT1a ag inactive, HTR1E antagonist inactive and Jurkat viability inactive.
`O=C(N1CCOCC1)N(CCN1CCOCC1)Cc1cccc(Cl)c1` gave 5HT1a antag inactive, HTR1E agonist inactive, HEK293 NFkB inh inactive, 5HT1a ag inactive, HTR1E antagonist inactive and Jurkat viability inactive.
Cc1cc(=O)oc(C)c1C(=O)NCCNC(=O)c1c(C)cc(=O)oc1C was read as HTR1E agonist 39.0, 5HT1a ag inactive and HTR1E antagonist inactive.
For CCN1CCN(C(=O)C2c3cc(OC)c(OC)cc3C(=O)N(C)C2c2ccc(SC)cc2)CC1 (stereo not drawn) the results were 5HT1a antag 60, HTR1E agonist inactive, HEK293 NFkB inh inactive, 5HT1a ag inactive and HTR1E antagonist inactive.
Cc1c(C(=O)O)c(-c2ccccc2)nn1-c1ccccc1 was read as 5HT1a antag inactive, HTR1E agonist inactive, HEK293 NFkB inh inactive, 5HT1a ag inactive, HTR1E antagonist inactive and Jurkat viability inactive.
CCn1c(CN2CCN(C(=O)c3ccco3)CC2)nc2c1c(=O)n(C)c(=O)n2C was read as 5HT1a antag inactive, HTR1E agonist inactive, HEK293 NFkB inh inactive, 5HT1a ag inactive, HTR1E antagonist inactive and Jurkat viability inactive.
Screening CC(C)Oc1ccc(C(=O)Nc2ccc(N3CCCC3)cc2)cc1 returned 5HT1a antag inactive, HTR1E agonist inactive, HEK293 NFkB inh inactive, 5HT1a ag 50.4, HTR1E antagonist inactive and Jurkat viability inactive.
Screening O=C(c1ccc(Cl)c(F)c1F)N1CCCC1 returned 5HT1a antag inactive, HTR1E agonist inactive, HEK293 NFkB inh inactive, 5HT1a ag inactive, HTR1E antagonist inactive and Jurkat viability inactive.
`COCc1c(C(=O)OCC(=O)c2c(N)n(CC(C)C)c(=O)n(C)c2=O)oc2ccccc12` gave 5HT1a antag inactive, HTR1E agonist inactive, HEK293 NFkB inh inactive, 5HT1a ag inactive, HTR1E antagonist inactive and Jurkat viability inactive.
`O=C(NCN1C(=O)C2C3C=CC(C3)C2C1=O)Nc1nccs1` (stereo not drawn) gave 5HT1a antag inactive, HTR1E agonist inactive, HEK293 NFkB inh inactive, 5HT1a ag inactive, HTR1E antagonist inactive and Jurkat viability inactive.
Screening Cc1ccccc1CS(=O)(=O)CCC(=O)NCCCN1CCN(c2ccccc2F)CC1 returned 5HT1a antag inactive, HTR1E agonist inactive, HEK293 NFkB inh inactive, 5HT1a ag inactive, HTR1E antagonist inactive and Jurkat viability inactive.
COc1ccc(C2N(c3ccc(F)cc3)C(=O)C3CCCN32)cc1 (stereo not drawn) was read as 5HT1a antag inactive, HTR1E agonist inactive, HEK293 NFkB inh inactive, 5HT1a ag inactive, HTR1E antagonist 87.8 and Jurkat viability inactive.
For Nc1nc(-c2ccccc2)cc(N2CCCCC2)n1 the results were 5HT1a antag inactive, HTR1E agonist inactive, HEK293 NFkB inh inactive, 5HT1a ag inactive, HTR1E antagonist inactive and Jurkat viability 78.2.
For c1ccc2c(CC3=NCCN3)cccc2c1 the results were HTR1E agonist 9.2, 5HT1a ag inactive and HTR1E antagonist inactive.
